Compound activity (PubChem)
A selection: hits, their analogues and other compounds. The true share with any hit is near 2.1%.
Apaf1 inhib: inhibitors of human Apaf-1 apoptosome, primary screen, biochemical, DEVD-Rh110 fluorescence, uHTS. Apoptotic protease-activating factor 1 (Homo sapiens), O14727. reconstituted apoptosome caspase-3 activity. inhibition, % at 20 µM. 330,000 tested, 0.71% active. AID 489030, 2010; active means inhibition of at least 40% at 20 µM
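Material: biochemical Apaf-1 apoptosome reconstitution. Medium: Hepes buffer, pH 7.5. Also added: cytochrome c activation, bis-DEVD rhodamine 110 substrate. Timing: 30 min compound preincubation, 50 min activation, room temperature. Measured by: rhodamine 110 fluorescence at Ex 480/Em 540 nm.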
PP1 counter: PP1-alpha phosphatase inhibitors, primary screen, counter-screen for PP5 inhibitor project, biochemical, fluorescence, OMFP substrate, single point | Serine/threonine-protein phosphatase PP1-alpha catalytic subunit (Homo sapiens), P62136 | inhibition, % at 6.7 µM | purified PP1alpha | 320,000 tested, 0.9% active | AID 2235, 2010;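 active means inhibition above the mean inhibition of all tested compounds plus 3 SD, computed separately for each screening campaign, cut at about 15% in these data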
Target sequence (P62136 whole entry, looked up): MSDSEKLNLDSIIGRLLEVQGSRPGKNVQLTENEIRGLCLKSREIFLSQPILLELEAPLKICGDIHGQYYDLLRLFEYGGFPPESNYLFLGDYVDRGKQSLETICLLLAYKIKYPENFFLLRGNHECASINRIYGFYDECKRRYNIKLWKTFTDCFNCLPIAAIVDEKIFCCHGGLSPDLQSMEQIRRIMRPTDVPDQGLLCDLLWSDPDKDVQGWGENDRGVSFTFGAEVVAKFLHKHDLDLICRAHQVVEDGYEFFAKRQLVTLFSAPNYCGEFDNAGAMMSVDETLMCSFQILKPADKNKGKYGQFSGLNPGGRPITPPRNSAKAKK
GSTO1 counter: inhibitors of recombinant GSTO1, primary screen, counter-screen for RBBP9 inhibitor project, biochemical, fluorescence polarization. Glutathione S-transferase omega-1 (Homo sapiens), P78417. 300,000 tested, 1.1% active. activity-based probe fluorescence polarization. inhibition, % at 5.96 µM;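 active means inhibition above the campaign mean inhibition plus 3 SD, cut at about 35% in these data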
PP5 inh: PP5 phosphatase inhibitors, primary screen, biochemical, fluorescence; AID 1987, 2009; inhibition, % at 6.7 µM; 320,000 tested, 0.18% active; purified PP5c, OMFP substrate fluorescence;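 active means inhibition above the campaign's mean inhibition across all tested compounds plus 3 SD, cut at about 9.5% in these data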
TDP2 absorb: human TDP2 enzyme inhibitors, primary screen, biochemical, epi absorbance, recombinant enzyme. T5PNP hydrolysis, p-nitrophenol absorbance 415 nm. 370,000 tested, 0.34% active. Tyrosyl-DNA phosphodiesterase 2 (Homo sapiens), O95551. inhibition, % at 12.8 µM;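 active means inhibition above the mean of all tested compounds plus 3 SD, set per campaign, cut at about 25% in these data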
Target sequence (O95551 whole entry, looked up): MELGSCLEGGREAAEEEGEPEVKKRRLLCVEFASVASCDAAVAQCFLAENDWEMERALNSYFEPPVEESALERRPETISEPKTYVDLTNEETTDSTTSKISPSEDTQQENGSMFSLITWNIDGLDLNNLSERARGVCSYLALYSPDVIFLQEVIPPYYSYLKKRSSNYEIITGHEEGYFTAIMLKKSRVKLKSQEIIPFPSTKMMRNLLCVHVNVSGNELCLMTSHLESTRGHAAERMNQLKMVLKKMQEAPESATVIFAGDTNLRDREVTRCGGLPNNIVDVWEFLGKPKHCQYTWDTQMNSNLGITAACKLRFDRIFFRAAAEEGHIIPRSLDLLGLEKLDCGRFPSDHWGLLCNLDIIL
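Assay system: Recombinant human TDP2 | Quantity: 120 nM TDP2 per well | Incubation: 2 h at 37 °C | Signal: Epi absorbance | Evaluation: Percent inhibition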
Apaf-1 inh conf: Apaf-1 inhibitors, single-dose retest, confirmation, biochemical, fluorescence, DEVD-Rh110, 20 µM | shares compounds with Apaf1 inhib | 1,800 tested, 25% active | inhibition, % at 20 µM | AID 504614, 2011 | reconstituted apoptosome, caspase-3 DEVD-Rh110 fluorescence;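 active means mean inhibition of at least 40% at 20 µM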
Rh110 quench: Rh110 fluorescence interference by putative Apaf-1 inhibitors, confirmation, artefact control for Apaf-1 inhibitor project, biochemical, 20 µM; quenched caspase reaction; activation (fluorescence interference), % at 20 µM; shares compounds with Apaf1 inhib; 1,800 tested, under 10 active;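 active means signal rise of 40% or more at 20 µM, treated as a fluorescence artifact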
Fluor interf inh: fluorescence interference of Apaf-1 inhibitor hits, dose response, artefact control for Apaf-1 inhibitor project; fluorescence interference counterscreen, Apaf-1 assay format; shares compounds with Apaf1 inhib; 460 tested, under 10 active; IC50, µM; AID 588538, 2011; call rule not given here
Numbers stand for hits; i = inactive; nt = not tested or not shown; ! = not active in a repeat.

SMILES | Apaf1 inhib | PP1 counter | GSTO1 counter | PP5 inh | TDP2 absorb | Apaf-1 inh conf | Rh110 quench | others
COc1cccc(CNCCO)c1OCc1ccc(Cl)cc1 | i | i | i | i | i | nt | nt
O=[N+]([O-])c1ccc(C=Nc2cccc3ccccc23)s1 | 68.1 | i | i | i | nt | i | i
CN1CCN(c2nc(-c3ccccn3)nc3ccccc23)CC1 | i | i | i | i | i | nt | nt
O=C1c2ccccc2-c2nnc(-c3ccc(O)cc3)cc21 | 91 | i | i | i | i | i | i
CC(=O)c1ccc2c(c1)c(C#N)c1ccccc1[n+]2[O-] | 73.9 | nt | nt | nt | i | 42.3 | i | Fluor interf inh=i
CCC[C@@H](CN1CCC[C@H]1CN1C(N)=NC[C@@H]1Cc1ccccc1)N1C[C@@H]([C@H](C)CC)N(CCc2ccc(Cl)c(Cl)c2)C1=N | 67 | nt | nt | nt | nt | i | i
CCC(C)Sc1cccc(-c2nc3cc(C)ccn3c2NC2CCCCC2)c1 (centres undefined) | 40.7 | nt | nt | nt | i | i | i
Cc1ccccc1NC(=O)C[C@H]1CC[C@H]2[C@@H](COc3ccc(NC(=O)Nc4ccccc4)cc3C(=O)N2C)O1 | nt | nt | nt | nt | i | nt | nt
CCCCn1c(NC(C)=O)c(C#N)c2nc3ccccc3nc21 | 84 | i | i | i | i | i | i
COc1ccc2c(c1)Cc1sc(NC(=O)c3ccccc3)nc1-2 | 83 | i | i | i | i | 60 | i | Fluor interf inh=i
CCC(C)Sc1cccc(-c2nc3ccc(C)cn3c2NCc2ccccc2)c1 (centres undefined) | i | i | i | i | i | nt | nt
CCCCCc1cc(=O)oc2c(C(CCN3CCCC3)c3ccc(N(C)C)cc3)c(OC)cc(OC)c12 (centres undefined) | 45.2 | i | i | i | i | i | i
COc1ccccc1C1Nc2cccc3cccc(c23)N1 | 51 | i | 50 | i | i | i | i
CCOC(=O)c1[nH]c2cc3c(cc2c1CCCN1C(=O)c2ccccc2C1=O)OCCO3 | i | i | i | i | i | nt | nt
CN(C)c1ccc(C(O)P(=O)(OCc2ccccc2)c2ccc(N(C)C)cc2)cc1 (centres undefined) | i | i | i | i | i | nt | nt
O=C(NNc1cc(N2CCOCC2)nc(N2CCOCC2)n1)c1ccc([N+](=O)[O-])cc1 | 97 | nt | nt | nt | i | 60 | i | Fluor interf inh=i
COc1cc(/C=N/N=C2/C(=O)Nc3ccccc32)ccc1O | i | i | i | i | i | nt | nt
O=[N+]([O-])c1cccc(/C=N/Nc2nc(C(Cl)(Cl)Cl)nc3ccccc23)c1 | i | i | i | i | i | nt | nt
CCC(CO)Nc1cccc2c1S(=O)(=O)N(Cc1cn(Cc3cccc(F)c3)nn1)Cc1ccccc1O2 (centres undefined) | nt | nt | nt | nt | i | nt | nt
Cc1ccc(CNc2oc(COc3ccccc3Cl)nc2C#N)cc1 | i | i | i | i | i | nt | nt
NCCN1CCN(S(=O)(=O)c2ccc([N+](=O)[O-])cc2)C=C1c1ccc(Cl)cc1 | 43.2 | i | nt | i | i | i | i
COc1ccc(S(=O)(=O)Oc2ccc3cccc(N)c3c2)cc1 | 88.0 | i | i | i | i | i | i
O=C1c2ccccc2-c2nc3ccccc3cc21 | i | i | i | i | i | nt | nt
CCCCCCCCNC(C)C(O)c1ccc(SC(C)C)cc1 (centres undefined) | 57.8 | i | i | i | i | i | i
CCN1C(=O)CC(c2ccccc2)N(C2CCCC2)c2nc(Nc3ccc(C(=O)NC4CCN(C)CC4)cc3OC)ncc21 (centres undefined) | 70 | nt | nt | nt | nt | i | i
SMILES | Apaf1 inhib | PP1 counter | GSTO1 counter | PP5 inh | TDP2 absorb | Apaf-1 inh conf | Rh110 quench | others
CCCN(CC(=O)Nc1ccccc1C)C(=O)C1CCN(c2ncnc3sc(C)c(C)c23)CC1 | 48.5 | i | i | i | i | i | i
O=c1[nH]cc(S(=O)(=O)N2CCN(c3cccc(Cl)c3)CC2)c(=O)[nH]1 | i | i | i | i | i | nt | nt
CC(C)c1nc(NCc2ccccc2)c(C#N)c2c1CCCC2 | i | i | i | i | i | nt | nt
C[C@H](CO)N1C[C@H](C)[C@@H](CN(C)Cc2ccc(Oc3ccccc3)cc2)Oc2c(NC(=O)C3CC3)cccc2C1=O | 43 | nt | nt | nt | i | i | i
CCCCNC(=O)C[C@H]1C[C@@]2(C(=O)OC)C(=C[C@H](C(C)(C)C)O[C@@H]2C)N(Cc2ccc(Cl)cc2Cl)C1=O | nt | nt | nt | nt | i | nt | nt
CN1CCN(c2ccc(NC(=O)c3cc(S(N)(=O)=O)ccc3N3CCOCC3)cc2)CC1 | 40.2 | i | nt | i | i | i | i
O=C(OCC(=O)N1CCN(S(=O)(=O)c2ccccc2)CC1)c1ccc([N+](=O)[O-])o1 | 80 | i | i | i | i | i | i
CC(=O)Nc1ccc2c(c1)C(=O)c1ccccc1C2=O | i | i | i | i | i | nt | nt
O=C1C=C[C@H]2CC[C@@H](O)[C@@H]1[C@@H]2Sc1ccccc1 | nt | nt | nt | nt | i | nt | nt
COc1cccc(-c2sc3ccccc3c2-c2ccc(OCCN3CCCC3)cc2)c1 | 71 | nt | nt | nt | i | i | i
CCC(CO)Oc1cc(NCc2cccnc2)c2ncn(C(C)C)c2c1 (centres undefined) | 63 | nt | nt | nt | i | i | i
O=S1(=O)c2ccc(Br)cc2OC[C@H](Cc2ccccc2)N1Cc1cn(Cc2ccc(Br)cc2)nn1 | nt | nt | nt | nt | i | nt | nt
COc1ccc2c(c1)Cc1sc(NC(=O)c3cccs3)nc1-2 | 87 | i | i | i | i | 44 | i | Fluor interf inh=i
CN(C)c1cccc2c1c(NC(=O)Nc1ccccc1)nn2C | 82.4 | i | i | i | i | i | i
CCc1ccc(CNc2ccc3c(c2)ncn3CC)cc1 | i | i | i | i | i | nt | nt
Cc1nc2ccccn2c1P(=O)(c1ccccc1)c1ccccc1 | nt | nt | nt | nt | i | nt | nt
CS(=O)(=O)c1nc(-c2ccc(Br)cc2)cc(-c2ccccc2)c1C#N | 47.4 | i | i | i | i | 59.1 | i | Fluor interf inh=i
CN(C(=S)Nc1ccc(SC(F)F)cc1)c1ccc(O)cc1 | 69.9 | i | 65.7 | i | i | i | i
O=C(Nc1ccc(N2CCOCC2)cc1N1CCOCC1)c1ccc([N+](=O)[O-])cc1 | i | i | i | i | i | nt | nt
CCOC(=O)[C@]12CCCC3=C1N(CCC3)C(=O)[C@@H](CC(=O)NCc1ccccc1)C2 | nt | nt | nt | nt | i | nt | nt
CN(CC1CCCO1)S(=O)(=O)c1ccc(C(=O)Nc2ccc3c(c2)OCO3)cc1 (centres undefined) | i | i | i | i | i | nt | nt
CC(=O)N1CCc2cc(S(=O)(=O)NC3CCN(C(=O)CCl)CC3)ccc21 | nt | nt | nt | nt | i | nt | nt
